# Only some compounds are listed: those with a hit (about 2.1% of all), similar ones and a draw of the others.
# MEKK2 WT-MEK5: raises or lowers MEK5 binding to wildtype human MEKK2 PB1 domain; Q9Y2U5; binding response (% of control), % at 10 µM; bead flow cytometry, Alexa488-MEK5 binding to MEKK2 WT; actives lie on both sides; hit rate 1.1% among 290,000; in the data active = binding response below about 67% or above about 130%
# MEKK2 mut-MEK5: signal of MEK5 binding to mutant human MEKK2 PB1 domain; bead flow cytometry, Alexa488-MEK5 binding to MEKK2 mutant; AID 1530; hit rate 0.35% among 290,000; percent response, % at 10 µM; in the data active = percent response above about 24%, passing the limit was not always enough
# STK33 kinase inh: human STK33 kinase inhibition; Q9BYT3; purified STK33, MBP phosphorylation, ADP-Glo luminescence; inhibition, % at 10 µM; hit rate 0.073% among 320,000;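 active = inhibition at or above 25%, using the most active replicate where run in duplicate; inactive = inhibition below 25%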
# Target sequence (Q9BYT3 whole entry, looked up): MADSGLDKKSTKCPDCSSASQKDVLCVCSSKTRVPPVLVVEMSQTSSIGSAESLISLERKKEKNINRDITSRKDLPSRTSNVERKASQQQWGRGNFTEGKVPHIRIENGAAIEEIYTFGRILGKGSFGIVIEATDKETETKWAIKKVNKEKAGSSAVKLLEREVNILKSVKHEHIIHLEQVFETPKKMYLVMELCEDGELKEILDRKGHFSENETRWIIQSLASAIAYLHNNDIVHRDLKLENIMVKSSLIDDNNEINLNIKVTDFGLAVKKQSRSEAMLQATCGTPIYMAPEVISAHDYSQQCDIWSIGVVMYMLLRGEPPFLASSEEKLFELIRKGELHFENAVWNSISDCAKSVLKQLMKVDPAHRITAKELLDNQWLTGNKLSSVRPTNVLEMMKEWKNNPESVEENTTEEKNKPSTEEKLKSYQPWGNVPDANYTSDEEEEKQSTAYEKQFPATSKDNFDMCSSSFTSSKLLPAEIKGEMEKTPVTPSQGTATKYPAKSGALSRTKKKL
# MEKK3 PB1 HTS: MEKK3-MEK5 PB1 interaction, increase or decrease; hit rate 1.4% among 290,000; Q99759; bead-based flow cytometry, Alexa488-MEK5 binding to MEKK3; actives lie on both sides; 0 = blocked by unlabeled MEK5, 100 = vehicle; binding response (% of control), % at 10 µM;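 active = binding response more than 3 SD above or below the average of its plate-row segment, actives on both sides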;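 also: Alexa488 bead fluorescence after subtracting the streptavidin-only scavenger bead signal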
# GSK3 alpha inh: inhibitors of human GSK-3 alpha kinase; P49840; ADP-Glo luminescence, 60 min; inhibition, % at 10 µM; hit rate 0.1% among 320,000; AID 2650;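 active = more than half of replicates show inhibition above 20%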;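 also: GST-tagged GSK-3 alpha with peptide substrate and 25 µM ATP; 0% = DMSO neutral wells and 100% = GW8510 positive control wells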
# GSK3B inh: human GSK3beta kinase inhibition. activity score (negative = inhibition), % at 10 µM. hit rate 0.038% among 300,000. GST-GSK3beta kinase, ADP-Glo luminescence, 60 min; hits give low values;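 active = more than half of replicate wells score below -50%, meaning over 50% inhibition versus plate controls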;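 also: 0% = median DMSO wells and -100% = median GW8510 positive control wells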
#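 Assay system: GST-tagged human GSK3beta kinase, cell-free; Input: 1.6 ng GSK3beta; Medium: Tris/MgCl2 kinase buffer; Timing: 60 min enzyme reaction, room temperature; Signal: ADP-Glo luminescence quantifying ADP generated by kinase; Evaluation: score relative to plate controls; Benchmarks: DMSO neutral wells and GW8510 at 20 µM as positive.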
# MEKK2wt confirm: raises or lowers MEK5 binding to wildtype human MEKK2, retest. shares compounds with MEKK3 PB1 HTS. bead flow cytometry, Alexa488-MEK5 binding to MEKK2 WT; actives lie on both sides. binding response (% of control), % at 10 µM. AID 1892. hit rate 2.4% among 5,900; in the data active = binding response below about 16% or above about 210%; inactive = in between
# MEKK2mut-MEK5: signal of MEK5 binding to mutant human MEKK2, retest | shares compounds with MEKK3 PB1 HTS | bead flow cytometry, Alexa488-MEK5 binding to MEKK2 mutant | percent response, % at 10 µM | hit rate 2% among 5,900 | AID 1893; in the data active = percent response mostly above about 71%, no sharp cut-off; inactive = mostly below about 38%;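 also: higher means compound restores mutant binding toward wildtype level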
# MEKK3-MEK5 inh: confirmation of inhibitors of MEK5 binding to human MEKK3; shares compounds with MEKK3 PB1 HTS; hit rate 1.8% among 5,900; binding response (% of control), % at 10 µM; bead flow cytometry, Alexa488-MEK5 binding to MEKK3; hits give low values; AID 1894;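 active = binding response below 72% of control, or above a set upper limit, though filed actives all read lower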;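 also: 100% = DMSO only wells and 0% = binding blocked by excess unlabeled MEK5; lower values mean stronger disruption of MEK5 binding to MEKK3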
# The depositor's hits bear a star; . = no result given; [ ] = another dose, or the depositor's remark.
SMILES,MEKK2 WT-MEK5,MEKK2 mut-MEK5,STK33 kinase inh,MEKK3 PB1 HTS,GSK3 alpha inh,GSK3B inh,MEKK2wt confirm,MEKK2mut-MEK5,MEKK3-MEK5 inh
O=C(CCSCc1ccc(Cl)cc1)NC1CCCC1,109,1,-1,151*,-1,0,98,-8,102
CCOC(=O)c1c(NC(=S)Nc2ccccc2)sc(C)c1C,93,4,-1,82,0,-2,.,.,.
COc1ccc(CNCC(O)(c2ccc(Cl)cc2)c2ccc(Cl)cc2)cc1OC,179*,39,0,113,1,1,131,9,100
Cn1nc(C(F)(F)F)c(-c2ccc(F)cc2)c1NC(=O)c1cccnc1,118,28,0,128*,0,-1,107,0,103
O=C(Cc1c[nH]c2ccccc12)N/N=C/c1ccc(F)cc1,103,0,0,139*,3,3,101,-6,100
CCc1ccc(-c2cc(C)no2)cc1S(=O)(=O)Nc1cccc(CN2CCCC2)c1,108,2,-2,102,0,-2,.,.,.
NS(=O)(=O)c1ccc(CCNC(=O)C2CCN(S(=O)(=O)c3ccc(Br)s3)CC2)cc1,3.0*[inhibitor],-46,-2,2.0*[inhibitor],-1,-2,104,4,103
Cc1ccc2cc(CN(CC(C)C)S(=O)(=O)c3cccc4nonc34)c(=O)[nH]c2c1,93,-1,0,98,-1,2,.,.,.
O=c1[nH]c2ccc(NC(=S)Nc3ccccc3)cc2[nH]1,99,3,1,98,0,-7,.,.,.
O=C(CN1CCOCC1)Nc1ccccc1Sc1ccc(Cl)cc1,103,0,0,129*,-2,-1,98,-7,100
Nc1nc(NCC2CCCO2)nc(Nc2ccccc2)c1[N+](=O)[O-] (stereo not given),98,-2,0,98,10,2,.,.,.
COc1cccc2sc(N(CCCN(C)C)C(=O)COc3ccc(Cl)cc3)nc12,168*,9,-1,105,3,-7,151,35,103
Cc1ccc(-n2c(P(C)(=O)O)nc3ccccc32)cc1,100,-1,1,104,-5,4,.,.,.
CCc1nc2nc(C)c(NS(=O)(=O)c3ccc(Cl)cc3)c(=O)n2[nH]1,97,-5,0,102,-2,-4,.,.,.
CCCCC(=O)N(c1ccc(C(=O)O)cc1)c1nc(-c2ccc(Cl)cc2)c(CC)s1,3.0*[inhibitor],-60,-1,3.0*[inhibitor],-1,1,93,-7,104
CC1Cc2nc(SCC(=O)NCC3CCCO3)n(C)c(=O)c2S1 (stereo not given),102,2,-1,103,1,0,.,.,.
CC(=O)Nc1ccc(-c2sc(Nc3cccc4ccccc34)n[n+]2-c2ccccc2)cc1,159*,10,0,104,1,-3,136,15,107
C=CCn1c(SCC(=O)Nc2cc(C)on2)nc2c([nH]c3ccccc32)c1=O,102,6,-1,97,-3,-1,.,.,.
O=C(COC(=O)COc1ccccc1)Nc1cccnc1Cl,.,.,0,.,-3,.,.,.,.
CCN1C(=O)/C(=c2\sc3nc(=O)c(Cc4ccccc4)nn3c2=O)c2ccccc21,109,26,0,123,-5,4,.,.,.
CCN1C(=O)/C(=C/C=C2\N(CC)c3cc(S(=O)(=O)N(C)C)ccc3N2c2ccccc2)SC1=S,53*[inhibitor],-4,4,81,16,-3,39,-22,76
Cc1ccc(S(=O)(=O)N(CC(=O)Nc2ccc(Cl)c([N+](=O)[O-])c2)C2CCCCC2)cc1,146*,27,0,107,-3,1,132,20,106
O=c1c2ccccc2nc(/C=C/c2c[nH]c3ccccc23)n1-c1ccc([N+](=O)[O-])cc1,95,-2,-2,75*[inhibitor],1,-2,96,-7,96
